Data taken from ChEMBL document CHEMBL5154824, “Design and synthesis of multifunctional microtubule targeting agents endowed with dual pro-apoptotic and anti-autophagic efficacy” (Eur J Med Chem, 2022).
Activity calls are given as the source filed them. The rule behind the calls is not given here.

Tests used:
[1] = tested on: HeLa; experiment: Induction of morphological changes in human HeLa cells assessed as golgi complex fragmentation at 10 uM incubated for 3 hrs by phalloidin staining based laser scanning confocal microscopic analysis; type: functional, cell-based
In short: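 HeLa cells in growth medium were treated at 1 or 10 μM, with BafA1 300 nM as reference, for 3 h. Cells were fixed in 4% PFA, stained with anti-GM130 for the Golgi and AF647-phalloidin for actin, and imaged by laser scanning confocal microscopy.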

[2] = tested on: SCC-4; experiment: Induction of autophagy in human SCC-4 cells assessed as decrease in UlK1 protein level at 10 uM in measured after 24 hrs by Immunoblotting analysis; type: functional, cell-based
In short: (§1)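 SCC4 cells under basal conditions were treated at 10 μM for 24 h. Autophagy-related proteins were immunoblotted, and densitometry was expressed as a ratio normalised to vehicle control.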

[3] = tested on: KYSE-520 cell line; experiment: Cytotoxicity against human KYSE520 cells assessed as inhibition of cell growth measured after 48 hrs by alamar blue viability assay; type: functional, cell-based; settings: KYSE-520, 48 h
In short: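 KYSE-520 oesophageal cells were exposed to at least 8 increasing concentrations for 48 h or 72 h. Viability was read out to give IC50, as the mean ± SD of at least three independent experiments.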

[4] = biological target: Nuclear factor NF-kappa-B complex (Homo sapiens) (UniProt Q00653+P19838+Q04206); experiment: Inhibition of NF-kappaB phosphorylation in human HL-60 cells at 10 uM measured after 2 hrs by Immunoblotting analysis; type: cell-based
Chain of Nuclear factor NF-kappa-B complex (Homo sapiens) (P19838 whole entry, looked up): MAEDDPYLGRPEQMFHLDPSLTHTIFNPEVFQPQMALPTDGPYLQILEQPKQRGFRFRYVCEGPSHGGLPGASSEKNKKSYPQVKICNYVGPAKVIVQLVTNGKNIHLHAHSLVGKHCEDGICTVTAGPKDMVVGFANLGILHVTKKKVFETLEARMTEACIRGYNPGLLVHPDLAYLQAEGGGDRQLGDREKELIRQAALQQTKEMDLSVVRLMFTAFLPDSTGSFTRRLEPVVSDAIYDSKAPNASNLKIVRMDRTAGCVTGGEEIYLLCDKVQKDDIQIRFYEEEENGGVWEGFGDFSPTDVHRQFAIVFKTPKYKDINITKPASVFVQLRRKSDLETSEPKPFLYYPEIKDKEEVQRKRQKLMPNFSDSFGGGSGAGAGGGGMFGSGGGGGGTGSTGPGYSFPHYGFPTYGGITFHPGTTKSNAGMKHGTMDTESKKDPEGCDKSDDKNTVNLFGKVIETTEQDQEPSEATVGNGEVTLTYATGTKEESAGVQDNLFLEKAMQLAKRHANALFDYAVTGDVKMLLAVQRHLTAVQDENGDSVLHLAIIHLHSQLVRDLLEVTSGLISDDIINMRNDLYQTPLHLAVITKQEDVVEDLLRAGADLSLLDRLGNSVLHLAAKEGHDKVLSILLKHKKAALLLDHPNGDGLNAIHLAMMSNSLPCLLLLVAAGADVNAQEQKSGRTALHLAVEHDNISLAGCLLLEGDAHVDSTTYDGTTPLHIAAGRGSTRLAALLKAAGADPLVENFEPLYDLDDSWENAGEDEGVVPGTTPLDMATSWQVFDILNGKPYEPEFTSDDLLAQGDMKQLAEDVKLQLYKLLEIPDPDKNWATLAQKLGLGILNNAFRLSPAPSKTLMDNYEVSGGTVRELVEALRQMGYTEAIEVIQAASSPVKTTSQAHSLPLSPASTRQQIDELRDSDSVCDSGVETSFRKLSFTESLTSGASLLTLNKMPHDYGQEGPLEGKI
Chain of Nuclear factor NF-kappa-B complex (Homo sapiens) (Q00653 whole entry, looked up): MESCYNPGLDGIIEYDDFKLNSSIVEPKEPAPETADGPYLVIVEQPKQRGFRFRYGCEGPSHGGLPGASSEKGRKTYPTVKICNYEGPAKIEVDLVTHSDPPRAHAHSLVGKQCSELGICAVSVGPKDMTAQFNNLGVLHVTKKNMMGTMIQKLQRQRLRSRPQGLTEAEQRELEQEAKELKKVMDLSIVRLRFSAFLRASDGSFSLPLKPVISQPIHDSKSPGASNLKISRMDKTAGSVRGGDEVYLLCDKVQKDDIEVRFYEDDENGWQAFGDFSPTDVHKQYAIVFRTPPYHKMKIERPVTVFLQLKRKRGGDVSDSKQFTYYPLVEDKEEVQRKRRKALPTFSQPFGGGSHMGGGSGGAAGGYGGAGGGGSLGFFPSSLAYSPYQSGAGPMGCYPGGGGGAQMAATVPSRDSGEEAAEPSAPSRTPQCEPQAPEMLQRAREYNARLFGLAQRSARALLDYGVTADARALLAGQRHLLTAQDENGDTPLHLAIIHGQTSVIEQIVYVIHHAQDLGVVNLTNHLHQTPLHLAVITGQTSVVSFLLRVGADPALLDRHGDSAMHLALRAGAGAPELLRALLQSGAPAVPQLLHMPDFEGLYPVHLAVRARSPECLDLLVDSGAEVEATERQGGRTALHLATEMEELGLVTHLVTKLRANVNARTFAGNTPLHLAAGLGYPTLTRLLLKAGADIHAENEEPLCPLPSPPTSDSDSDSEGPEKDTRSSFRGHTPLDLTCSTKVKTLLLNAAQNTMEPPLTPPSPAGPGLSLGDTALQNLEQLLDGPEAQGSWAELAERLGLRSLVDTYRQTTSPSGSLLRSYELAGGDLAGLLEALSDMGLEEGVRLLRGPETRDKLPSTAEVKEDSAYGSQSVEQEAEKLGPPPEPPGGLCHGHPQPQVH
Chain of Nuclear factor NF-kappa-B complex (Homo sapiens) (Q04206 whole entry, looked up): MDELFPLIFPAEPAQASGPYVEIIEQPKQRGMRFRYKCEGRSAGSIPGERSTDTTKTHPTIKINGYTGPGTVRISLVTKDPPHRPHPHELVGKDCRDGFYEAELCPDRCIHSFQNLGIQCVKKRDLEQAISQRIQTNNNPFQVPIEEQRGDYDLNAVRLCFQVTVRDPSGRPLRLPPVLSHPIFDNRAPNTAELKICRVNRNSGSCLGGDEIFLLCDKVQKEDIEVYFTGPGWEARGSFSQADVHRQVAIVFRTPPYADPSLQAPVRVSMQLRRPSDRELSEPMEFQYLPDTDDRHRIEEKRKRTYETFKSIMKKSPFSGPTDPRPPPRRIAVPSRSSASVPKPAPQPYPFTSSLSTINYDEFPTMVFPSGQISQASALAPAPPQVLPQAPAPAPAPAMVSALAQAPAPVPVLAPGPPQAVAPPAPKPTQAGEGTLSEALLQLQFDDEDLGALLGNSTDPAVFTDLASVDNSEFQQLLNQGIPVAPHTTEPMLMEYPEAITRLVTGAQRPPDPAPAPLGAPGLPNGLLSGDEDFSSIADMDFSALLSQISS
In short: (§2)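 HL-60 cells were treated at 10 μM or with DMSO vehicle for 2 h. Phospho-NF-κB and phospho-Erk1/2 were immunoblotted and quantified by densitometry relative to β-tubulin. Data are mean ± SD (n = 2), analysed by one-way ANOVA.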

[5] = tested on: HL-60; experiment: Induction of autophagy in human HL-60 cells assessed as increase in p62 protein level at 10 uM […] by Immunoblotting analysis; type: functional, cell-based
[6] = Mutagenicity in Salmonella typhimurium TA98 in presence of rat liver S9 fraction at 0.3 to 60 uM by AMES test; type: toxicity, subcellular; settings: salmonella enterica subsp. enterica serovar typhimurium, s9, 60 µM; dose 0.3-60 µM
[7] = tested on: HeLa; experiment: Induction of autophagy in human HeLa cells assessed as increasing number of autophagosomes at 1 to 10 uM incubated for 3 hrs with HBSS medium by immunofluorescence based laser scanning confocal microscopic analysis; type: functional, cell-based; settings: dose 1-10 µM
In short: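 HeLa cells were treated in HBSS at 1 or 10 μM, with BafA1 300 nM as reference, for 3 h. After fixation in ice-cold methanol, LC3 and LAMP1 were immunostained. Laser scanning confocal microscopy assessed autophagosome number and LC3/LAMP1 colocalisation.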

[8] = tested on: Emu-TCL1; experiment: Induction of apoptosis in mouse Emu-TCL1 cells model of CLL assessed as mitochondrial membrane depolarization at 10 uM after 48 hrs by TMRM dye based flow cytometric analysis; type: functional, cell-based
In short: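 Splenocytes from Eμ-TCL1 leukaemic mice were treated with 10 μM or DMSO vehicle for 48 h, then TMRM-loaded. Flow cytometry gave the percentage of TMRM-low cells as mean ± SD (n = 3).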

[9] = biological target: Tubulin (Homo sapiens) (UniProt P68371+Q9H4B7+P0DPH7+P68366+Q13509+Q71U36+P04350+Q3ZCM7+P07437+P68363+Q9BQE3+Q6PEY2+Q13885+Q9BVA1+Q9BUF5); experiment: Binding affinity to microtubule polymerization (unknown origin) assessed as formation of microtubule at 27.5 uM measured for 2 hrs by plate reader method; type: protein-complex assay
In short: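 25 μM tubulin in GAB buffer with compound at 27.5 μM or DMSO vehicle; podophyllotoxin 27.5 μM as destabiliser control. Polymerisation started by raising temperature from 4 to 37 °C at time 0; microtubule formation followed as absorbance increase over time.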

[10] = tested on: HeLa; experiment: Induction of cell morphological changes in human HeLa cells at 10 uM measured after 3 hrs by LysoTracker Red staining based microscopic analysis; type: functional
In short: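 Living HeLa cells were treated at 10 μM, or with BafA1 at 300 nM, for 3 h, then incubated with 75 nM LysoTracker red. Cells were imaged by spinning disc microscopy at 37 °C, 5% CO2.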

[11] = tested on: OE33; experiment: Cytotoxicity against human OE33 cells assessed as inhibition of cell growth measured after 72 hrs by MTT assay; type: functional, cell-based; settings: OE33, 72 h
In short: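 Oesophageal adenocarcinoma lines were exposed to at least 8 increasing concentrations for 72 h. Viability was measured by MTT. IC50 is the mean ± SD of at least three independent experiments.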

[12] = tested on: HL-60; experiment: Induction of autophagy in human HL-60 cells assessed as increase in LC3-II protein level at 10 uM in presence of chloroquine […] by Immunoblotting analysis; type: functional, cell-based
[13] = Mutagenicity in Salmonella typhimurium TA100 in absence of rat liver S9 fraction at 0.3 to 60 uM by AMES test; type: toxicity; settings: salmonella enterica subsp. enterica serovar typhimurium, s9, 60 µM; dose 0.3-60 µM
[14] = Cytotoxicity against human TR146 cells assessed as reduction in cell viability measured after 48 hrs by alamar blue viability assay; type: functional, cell-based; settings: TR146, 48 h
In short: (§3)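 Oral squamous carcinoma cells were exposed for 48 h to at least 8 increasing concentrations. Viability was read by AlamarBlue. IC50 is the concentration that halves viability, taken as the mean ± SD of at least three independent experiments.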

[15] = tested on: SCC-4; experiment: Induction of autophagy in human SCC-4 cells assessed as increase in UlK1 phosphorylation at 10 uM in measured after 24 hrs by Immunoblotting analysis; type: functional, cell-based; in short: as §1
[16] = tested on: HL-60; experiment: Induction of autophagy in human HL-60 cells assessed as increase in LC3-II protein level at 10 uM measured up to 1 hr by Immunoblotting analysis; type: functional, cell-based
[17] = tested on: SCC-4; experiment: Induction of apoptosis in human SCC-4 cells assessed as increase in apoptotic cells at 2 uM after 48 hrs by Annexin V-FITC/PI staining based flow cytometry method; type: functional, cell-based
In short: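 SCC4 cells were treated at 0.5 or 2 μM for 48 h, then stained with Annexin V/PI and analysed by flow cytometry. Data are mean ± SEM of three independent experiments, with an unpaired one-tailed t-test versus vehicle.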

[18] = tested on: Ca9-22; experiment: Cytotoxicity against human Ca9-22 cells assessed as reduction in cell viability measured after 48 hrs by alamar blue viability assay; type: functional, cell-based; settings: Ca9-22, 48 h; in short: as §3
[19] = biological target: Mitogen-activated protein kinase; ERK1/ERK2 (Homo sapiens) (UniProt P27361+P28482); experiment: Inhibition of ERK1/2 phosphorylation in human HL-60 cells at 10 uM measured after 2 hrs by Immunoblotting analysis; type: cell-based; in short: as §2
Chain of Mitogen-activated protein kinase; ERK1/ERK2 (Homo sapiens) (P27361 whole entry, looked up): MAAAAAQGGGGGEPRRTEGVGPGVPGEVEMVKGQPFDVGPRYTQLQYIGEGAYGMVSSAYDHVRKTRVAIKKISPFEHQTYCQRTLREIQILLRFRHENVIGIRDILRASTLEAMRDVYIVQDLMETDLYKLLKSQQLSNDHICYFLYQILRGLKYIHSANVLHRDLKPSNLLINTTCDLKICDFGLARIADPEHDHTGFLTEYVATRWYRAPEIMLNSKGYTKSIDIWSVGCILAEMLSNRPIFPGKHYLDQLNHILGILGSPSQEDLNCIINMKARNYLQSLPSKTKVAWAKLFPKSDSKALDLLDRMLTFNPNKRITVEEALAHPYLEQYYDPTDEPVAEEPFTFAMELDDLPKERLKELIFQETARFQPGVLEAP
Chain of Mitogen-activated protein kinase; ERK1/ERK2 (Homo sapiens) (P28482 whole entry, looked up): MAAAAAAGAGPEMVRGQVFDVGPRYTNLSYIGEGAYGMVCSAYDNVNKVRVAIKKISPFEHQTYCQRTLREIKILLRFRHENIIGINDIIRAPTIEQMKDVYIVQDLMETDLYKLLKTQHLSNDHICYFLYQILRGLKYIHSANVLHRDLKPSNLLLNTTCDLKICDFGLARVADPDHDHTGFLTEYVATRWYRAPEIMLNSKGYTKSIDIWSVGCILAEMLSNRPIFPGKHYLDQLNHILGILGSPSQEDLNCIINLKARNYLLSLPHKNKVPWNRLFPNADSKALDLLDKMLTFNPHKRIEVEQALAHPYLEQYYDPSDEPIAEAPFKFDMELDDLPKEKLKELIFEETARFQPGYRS

[20] = Induction of Pro-apoptosis in human HL-60 cells assessed as increase in apoptotic cells at 10 uM after 48 hrs by Annexin-V/PI-staining based flow cytometry; type: functional
[21] = tested on: KYSE-520 cell line; experiment: Induction of apoptosis in human KYSE520 cells assessed as increase in apoptotic cells at 3 to 10 uM after 72 hrs by Annexin V-FITC/PI staining based flow cytometry method; type: functional, cell-based; settings: dose 3-10 µM
In short: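 KYSE-520 cells were treated at 3 and 10 μM for 72 h, then analysed by flow cytometry after Annexin V/PI dual staining.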

[22] = tested on: A549; experiment: Cytotoxicity against human A549 cells assessed as inhibition of cell growth measured after 48 hrs by MTT assay; type: functional, cell-based; settings: A549, 48 h

Row | Structure (SMILES) | Activity [1] | Activity [2] | IC50 [3] [nM] | inhibition [4] | Activity [5] | Activity [6] | Activity [7] | Activity [8] | Activity [9] | Activity [10] | IC50 [11] [nM] | Activity [12] | Activity [13] | IC50 [14] [nM] | Activity [15] | Activity [16] | Activity [17] | IC50 [18] [nM] | inhibition [19] | Activity [20] | also measured
1 | O=C(OC1=C(c2cccc3ncccc23)Oc2cc3ccccc3cc2-n2cccc21)C1CCNCC1 | Active | Active | 1680 | Active | Active | Non-Toxic | Active | Active | Active | Active | 1930 | Active | Non-Toxic | 4500 | Active | Active | Active | 2000 | Active | >=70% | Activity [21]: Active; IC50 [22]: 6150 nM
2 | CN1CCN(C(=O)OC2=C(c3cccc4ncccc34)Oc3cc4ccccc4cc3-n3cccc32)CC1 | Active | Active | 3600 | Active | Active | Non-Toxic | Active | Active | Active | Active | 400 | Active | Non-Toxic | 880 | Active | Active | Active | 130 | Active | >=70% | Activity [21]: Active; IC50 [22]: 774 nM
